This is an account of results in ChEMBL document CHEMBL1800062, “Structure-activity relationships of carboline and carbazole derivatives as a novel class of ATP-competitive kinesin spindle protein inhibitors” (J Med Chem, 2011).

Calls of active or inactive are those of the source. The calls are words filed in the database; no cut-off is given here.

For test [1], the target named is T1, Kinesin-like protein KIF11 (Homo sapiens) (UniProt P52732).
T1 sequence (whole entry): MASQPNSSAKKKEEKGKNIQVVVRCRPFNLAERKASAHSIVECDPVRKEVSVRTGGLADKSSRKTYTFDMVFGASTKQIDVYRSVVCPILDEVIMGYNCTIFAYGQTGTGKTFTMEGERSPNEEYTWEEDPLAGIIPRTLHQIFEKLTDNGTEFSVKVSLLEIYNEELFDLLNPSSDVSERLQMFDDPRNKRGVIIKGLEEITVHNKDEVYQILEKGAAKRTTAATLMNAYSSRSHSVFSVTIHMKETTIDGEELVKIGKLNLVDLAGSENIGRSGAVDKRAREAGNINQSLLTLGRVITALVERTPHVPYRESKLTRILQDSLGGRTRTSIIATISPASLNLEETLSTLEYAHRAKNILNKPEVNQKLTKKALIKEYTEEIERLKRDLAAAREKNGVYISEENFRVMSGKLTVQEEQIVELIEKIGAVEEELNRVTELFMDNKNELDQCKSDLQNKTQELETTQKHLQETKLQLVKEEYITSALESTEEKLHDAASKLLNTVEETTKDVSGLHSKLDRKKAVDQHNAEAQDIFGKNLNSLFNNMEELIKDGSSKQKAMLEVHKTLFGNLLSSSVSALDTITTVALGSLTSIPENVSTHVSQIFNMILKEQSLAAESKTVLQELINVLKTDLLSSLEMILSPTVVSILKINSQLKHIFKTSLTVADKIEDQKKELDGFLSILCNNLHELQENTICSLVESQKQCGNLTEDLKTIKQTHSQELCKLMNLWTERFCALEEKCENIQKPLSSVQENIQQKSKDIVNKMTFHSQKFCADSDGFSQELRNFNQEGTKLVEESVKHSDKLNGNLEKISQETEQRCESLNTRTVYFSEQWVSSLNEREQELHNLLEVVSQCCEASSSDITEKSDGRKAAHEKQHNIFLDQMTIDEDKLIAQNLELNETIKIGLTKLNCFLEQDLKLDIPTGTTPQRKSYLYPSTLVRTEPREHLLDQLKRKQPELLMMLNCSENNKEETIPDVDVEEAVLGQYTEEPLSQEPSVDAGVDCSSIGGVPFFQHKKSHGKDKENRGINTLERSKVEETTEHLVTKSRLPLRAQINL
Nature of the test: Inhibition of C-terminally His6-tagged microtubule-activated KSP motor domain ATPase activity assessed as ATP hydrolysis by Lineweaver-Burk plot analysis. In outline: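 Steady-state coupled assay with 80 nM bacterially expressed KSP motor domain and 400 nM taxol-stabilized microtubules. Buffer: 50 mM PIPES pH 6.9, 2.5 mM KCl, 1 mM MgCl₂, PEP, NADH, DTT, 8 μM taxol, pyruvate kinase/lactate dehydrogenase. ATP varied, with or without inhibitor; A340 read every 5 s. Rates from linear least-squares fits, fitted to Michaelis–Menten and shown as Lineweaver–Burk plots.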

The subject of test [2] is HeLa. Nature of the test: Antimitotic activity in human HeLa cells assessed as formation of monopolar spindles at 0.25 uM after 24 hrs using DAPI staining by fluorescent microscopic analysis. Type of test: functional, cell-based. Put shortly:
(§1)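 HeLa given the stated inhibitor concentration for 24 h on glass chamber slides (DMSO final 0.4% v/v), then fixed in paraformaldehyde and cold methanol. Microtubules stained with anti-α-tubulin DM1A, mitotic chromosomes stained with anti-phospho-H3 Ser10, DNA stained with DAPI. Monopolar spindle phenotype in mitotically arrested cells scored by fluorescence microscopy.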

Test [3] concerns HeLa. Nature of the test: Antimitotic activity in human HeLa cells assessed as formation of monopolar spindles at 4 uM after 24 hrs using DAPI staining by fluorescent microscopic analysis. Type of test: functional, cell-based. In outline: as §1
The test system of test [4] is HeLa. Nature of the test: Antimitotic activity in human HeLa cells assessed as formation of monopolar spindles at 2 uM after 24 hrs using DAPI staining by fluorescent microscopic analysis. The test is classed as functional, cell-based. Put shortly: as §1

On to `O=C1CCc2cc3c(cc2N1)[nH]c1cc(C(F)(F)F)ccc13`, for which, in test [1], the inhibition result is “Active”. In addition, the outcome in the test with HeLa [2] was Active.
For the molecule `NC(=O)Nc1ccc2c(c1)[nH]c1cc(C(F)(F)F)ccc12`, the result in the test on HeLa [3] was Active.
As to `O=C1CCc2c(ccc3c2[nH]c2cc(C(F)(F)F)ccc23)N1`, in the test on HeLa [4], the outcome was Active.
